A selection: hits, their analogues and other compounds. The true share with any hit is near 2.1%.
HTR2A ag: mouse Htr2a agonists via beta-arrestin recruitment, primary screen, cell-based, luminescence; activation, % at 7.6 µM; CHO-K1 mHTR2A beta-arrestin complementation; percent of 30 µM serotonin response; 0.66% of 360,000 active; 5-hydroxytryptamine receptor 2A (Mus musculus), P35363;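 active = activation above a run cutoff, the mean activation of all tested compounds plus 3 SD, cut at about 14% in these data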;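 also: 0% = plate median of compound wells and 100% = 30 µM serotonin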
CCR6 antag: CCR6 receptor antagonists, primary screen, cell-based, CHO-K1, luminescence, beta-arrestin, uHTS; C-C chemokine receptor type 6 (Homo sapiens), P51684; CHO-K1 CCR6 PathHunter beta-arrestin, CCL20-stimulated; inhibition, % at 20 µM; 0.49% of 340,000 active;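 active = compounds whose inhibition of the agonist-driven luminescence signal at 20 µM reaches about 50%, limit read from the data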;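 also: cells stimulated with CCL20 at 14 nM final; plate controls were DMSO with CCL20 for no effect and DMSO without agonist for full effect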
APJ ag: agonists of human apelin receptor APJ, primary screen, CHO-K1 cells, PathHunter beta-arrestin, luminescence | AID 2520, 2010 | 0% DMSO wells, 100% apelin | P35414 | 0.11% of 330,000 active | activation, % at 20 µM;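 active = activation more than six SD over the plate average, tested at 20 µM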;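 also: 0% = DMSO alone and 100% = apelin-13 at 10 nM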
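Assay system: CHO-K1 APJ beta-arrestin complementation cell line / Compound: single test compound dose, 20 µM final, 1% DMSO / Times: overnight seeding, 90 min compound at 25 °C, 1 h detection / Technique: beta-gal luminescence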
APJ antagonist: antagonists of human apelin receptor APJ, primary screen, CHO-K1 cells, beta-arrestin complementation, luminescence | inhibition, % at 20 µM | 0.32% of 330,000 active;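 active = inhibition above about 40% at 20 µM, limit read from the data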;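 also: cells challenged with 10 nM apelin-13 agonist together with compound; plate controls were apelin-13 plus DMSO wells for no effect and DMSO wells lacking apelin-13 for full effect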
CXCR6 inh: CXCR6 receptor inhibitors, primary screen, cell-based, beta-arrestin, luminescence, CHO-K1 PathHunter, 1536-well; 0.36% of 360,000 active; inhibition, % at 20 µM; AID 602244, 2012; C-X-C chemokine receptor type 6 (Homo sapiens), O00574; in the data active = inhibition above about 34%, passing the limit was not always enough;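 also: antagonist mode with CXCL16 agonist at 10 nM final; 0% = 10 nM CXCL16 with DMSO and 100% = unstimulated wells without agonist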
EBI2 antag: EBI2 receptor antagonists, beta-arrestin recruitment, primary screen, cell-based, luminescence, 7a,25-OHC stimulation, uHTS; G-protein coupled receptor 183 (Homo sapiens), P32249; 7a,25-OHC stimulated; inhibition, % at 5 µM; 0.81% of 360,000 active; in the data active = inhibition above about 38%;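 also: enzyme fragment complementation signal reports receptor beta-arrestin coupling in cells; 0% = agonist plus DMSO wells and 100% = wells without agonist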
Target sequence (P32249 whole entry, looked up, the tested form may be a part): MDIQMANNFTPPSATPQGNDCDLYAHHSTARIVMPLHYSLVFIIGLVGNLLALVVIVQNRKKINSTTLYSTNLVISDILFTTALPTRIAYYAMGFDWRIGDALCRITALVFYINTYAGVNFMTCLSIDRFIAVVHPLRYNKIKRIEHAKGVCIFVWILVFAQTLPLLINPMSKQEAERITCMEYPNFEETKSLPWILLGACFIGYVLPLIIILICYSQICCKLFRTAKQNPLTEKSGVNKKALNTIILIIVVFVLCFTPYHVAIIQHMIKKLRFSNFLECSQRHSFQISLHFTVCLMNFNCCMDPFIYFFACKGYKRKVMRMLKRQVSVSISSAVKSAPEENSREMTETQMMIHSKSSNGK
EBI2 conf: EBI2 antagonist hit retest, beta-arrestin, confirmation, cell-based, single concentration, luminescence, 7a,25-OHC stimulation; shares compounds with EBI2 antag; 7a,25-OHC antagonism; inhibition, % at 5 µM; 29% of 2,400 active; AID 651997, 2013;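 active = inhibition of at least 50%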
EBI2 agonist: EBI2 agonist activity of antagonist hits, confirmation, counter-screen for EBI2 antagonist project, cell-based, single concentration, agonist mode, luminescence; shares compounds with EBI2 antag; EBI2-expressing cells, 60 min; 0% vehicle, 100% 7α,25-dihydroxycholesterol control; activation, % at 5 µM; 2,400 tested, under 10 active; AID 652000, 2013;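 active = activation of at least 50%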
bGal counter: E. coli beta-galactosidase enzyme inhibition, confirmation, counter-screen for EBI2 antagonist project, biochemical, luminescence, single concentration | shares compounds with EBI2 antag | purified beta-galactosidase, luminescent Galacton Star, 15 min | inhibition, % at 5 µM | 1% of 2,400 active | AID 652176, 2013;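 active = replicate-average signal at least 3 plate SD below neutral wells, shown as high inhibition, flagging enzyme-inhibiting false positives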;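 also: 0% = DMSO wells with enzyme and 100% = wells lacking enzyme; higher means stronger loss of beta-gal luminescence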
* marks the source's active call; other numbers are inactive results.

CC(C)C[C@@H](CN1CCC[C@@H]1CN1C(=S)NC[C@@H]1Cc1ccc(O)cc1)N1C[C@H](Cc2ccc(O)cc2)N(CCc2ccccc2)C1=S was read as HTR2A ag 2, CXCR6 inh 1, EBI2 antag 74*, EBI2 conf 19, EBI2 agonist 0 and bGal counter -11.
COc1ccc(C(=O)NC(=S)Nc2ccc(N3CCN(C(C)=O)CC3)cc2)cc1[N+](=O)[O-] was read as HTR2A ag 1, CCR6 antag 44, APJ ag -3, APJ antagonist 13, CXCR6 inh 30 and EBI2 antag 6.
`COC(=O)c1cc(=O)n(Cc2ccc3c(c2)OCO3)c(=Nc2ccc(F)cc2)s1` gave HTR2A ag 13, CCR6 antag 11, APJ ag -5, APJ antagonist 4, CXCR6 inh 7, EBI2 antag 66*, EBI2 conf 34, EBI2 agonist 1 and bGal counter 6.
`NS(=O)(=O)c1ccc(Oc2ccc(S(N)(=O)=O)cc2)cc1` gave HTR2A ag -4, CCR6 antag 0, APJ ag 1, APJ antagonist 0, CXCR6 inh 4 and EBI2 antag -5.
COc1ccc(-c2nc(N)ncc2-c2ccc(OC)c(OC)c2)c(O)c1 was read as HTR2A ag 3, CCR6 antag 4, APJ ag -1, APJ antagonist 10, CXCR6 inh 1, EBI2 antag 57*, EBI2 conf 27, EBI2 agonist 0 and bGal counter -6.
`COc1cccc(OCCNc2cc(N3CCOCC3)ccc2[N+](=O)[O-])c1` gave HTR2A ag -2, CCR6 antag 13, APJ ag -3, APJ antagonist 13, CXCR6 inh 12, EBI2 antag 44*, EBI2 conf 33, EBI2 agonist 0 and bGal counter -3.
`COc1cccc(N2C(=O)Nc3ccc(Br)cc3C2(O)C(=O)NCCCN(C)C)c1` (stereo unspecified) gave HTR2A ag 9, CCR6 antag 1, APJ ag -3, APJ antagonist 1, CXCR6 inh 2 and EBI2 antag -1.
`COc1ccc(/C=C/C(=O)N2CCN(c3ccccn3)CC2)cc1` gave HTR2A ag 6, CCR6 antag 5, APJ ag -1, APJ antagonist 12, CXCR6 inh -3, EBI2 antag 93*, EBI2 conf 76*, EBI2 agonist -2 and bGal counter -8.
For CC(=O)Nc1cncc(-c2cnn(CC(C)C)c2)n1 the results were HTR2A ag 6, CXCR6 inh 3 and EBI2 antag 1.
Screening Cc1ccc2nc(C)cc(C(=O)N3CCCC(N4CCN(c5ccccc5C)CC4)C3)c2c1 (stereo unspecified) returned HTR2A ag -5, CCR6 antag 12, APJ ag -5, APJ antagonist 24, CXCR6 inh 5 and EBI2 antag -4.
Screening COc1ccc(CCC(=O)N2CCN(S(=O)(=O)c3ccc4ccccc4c3)CC2)cc1 returned HTR2A ag 3, CCR6 antag 18, APJ ag -2, APJ antagonist 3, CXCR6 inh 1, EBI2 antag 64*, EBI2 conf 35, EBI2 agonist 0 and bGal counter -15.
